# Data from ChEMBL document CHEMBL1140715, “Structure-activity relationships of novel iron chelators for the treatment of iron overload disease: the methyl pyrazinylketone isonicotinoyl hydrazone series” (J Med Chem, 2008).
# Test system: MRC5
# Assay: Antiproliferative activity against human MRC5 cells by MTT assay
# Format: cell-based
# Conditions: not given
# Summary of the method: (§1)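 MTT assay of cell proliferation; MTT colour formation directly proportional to viable cell number counted by Trypan blue staining. IC50 reported as mean ± SD of three experiments.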
row,Compound,IC50 [µM]
1,C/C(=N\NC(=O)c1cccc(Br)c1)c1cnccn1,3.12
2,C/C(=N\NC(=O)c1ccccc1)c1cnccn1 [METHYL PYRAZINYLKETONE BENZOYL HYDRAZONE],7.04
3,C/C(=N\NC(=O)c1ccc(C(F)(F)F)cc1)c1cnccn1,2.09
4,C/C(=N\NC(=O)c1ccc(Br)cc1)c1cnccn1,2.94
5,C/C(=N\NC(=O)c1ccc(O)cc1)c1cnccn1,> 80
6,C/C(=N\NC(=O)c1ccc([N+](=O)[O-])cc1)c1cnccn1,2.87
7,C/C(=N\NC(=O)c1cccs1)c1cnccn1 [METHYL PYRAZINYLKETONE THIOPHENECARBOXYL HYDRAZONE],5.54
8,C/C(=N\NC(=O)c1ccncc1)c1cnccn1 [METHYL PYRAZINYLKETONE ISONICOTINOYL HYDRAZONE],25.2
9,C/C(=N\NC(=O)c1ccc(N)cc1)c1cnccn1,> 80

# Test system: not listed separately
# Assay: Antiproliferative activity against human […] cells by MTT assay
# Format: cell-based
# Conditions: not given
# Summary of the method: as §1
row,Compound,IC50 [µM]
1,C/C(=N\NC(=O)c1cccc(Br)c1)c1cnccn1,1.15
2,CN(C)C(=S)NN=C(c1ccccn1)c1ccccn1,0.001
3,O=C(NN=C(c1ccccn1)c1ccccn1)c1ccc([N+](=O)[O-])cc1,0.26
4,O=C(N/N=C/c1c(O)ccc2ccccc12)c1ccncc1,0.83
5,C/C(=N\NC(=O)c1ccccc1)c1cnccn1 [METHYL PYRAZINYLKETONE BENZOYL HYDRAZONE],3.62
6,O=C(NN=C(c1ccccn1)c1ccccn1)c1cccc(Br)c1,0.24
7,C/C(=N\NC(=O)c1ccc(C(F)(F)F)cc1)c1cnccn1,1.16
8,Nc1ccc(C(=O)N/N=C/c2ccccn2)cc1,> 80
9,C/C(=N\NC(=O)c1ccc(Br)cc1)c1cnccn1,1.22
10,CC(=O)N(O)CCCCCNC(=O)CCC(=O)N(O)CCCCCNC(=O)CCC(=O)N(O)CCCCCN [DEFEROXAMINE],12.1
11,C/C(=N\NC(=O)c1ccc(O)cc1)c1cnccn1,16.8
12,O=C(N/N=C/c1ccccn1)c1ccccc1,19.2
13,NC(=S)N/N=C/c1ncccc1N [TRIAPINE],0.66
14,C/C(=N\NC(=O)c1ccc([N+](=O)[O-])cc1)c1cnccn1,1.39
15,O=C(N/N=C/c1ccccn1)c1ccc([N+](=O)[O-])cc1,35.5
16,O=C(N/N=C/c1ccccn1)c1ccc(Br)cc1,17.7
17,O=C(N/N=C/c1ccccn1)c1cccs1,22.7
18,C/C(=N\NC(=O)c1cccs1)c1cnccn1 [METHYL PYRAZINYLKETONE THIOPHENECARBOXYL HYDRAZONE],2.13
19,O=C(NN=C(c1ccccn1)c1ccccn1)c1ccc(C(F)(F)F)cc1,0.24
20,O=C(N/N=C/c1ccccn1)c1ccc(O)cc1,> 80
21,O=C(N/N=C/c1ccccn1)c1ccncc1,> 80
22,O=C(NN=C(c1ccccn1)c1ccccn1)c1ccccc1,3.04
23,O=C(N/N=C/c1ccccn1)c1ccc(C(F)(F)F)cc1,22.4
24,C/C(=N\NC(=O)c1ccncc1)c1cnccn1 [METHYL PYRAZINYLKETONE ISONICOTINOYL HYDRAZONE],5.79
25,O=C(NN=C(c1ccccn1)c1ccccn1)c1ccc(Br)cc1,0.3
26,C/C(=N\NC(=O)c1ccc(N)cc1)c1cnccn1,58.8

# Test system: not listed separately
# Assay: Partition coefficient, log P of the compound
# Format: physicochemical
# Conditions: octanol/water
# Summary of the method: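 Octanol–water partition coefficient measured spectrophotometrically.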
row,logP,Compound
1,2.9,C/C(=N\NC(=O)c1cccc(Br)c1)c1cnccn1
2,1.9,C/C(=N\NC(=O)c1ccccc1)c1cnccn1 [METHYL PYRAZINYLKETONE BENZOYL HYDRAZONE]
3,2,C/C(=N\NC(=O)c1ccc(C(F)(F)F)cc1)c1cnccn1
4,2.9,C/C(=N\NC(=O)c1ccc(Br)cc1)c1cnccn1
5,1.9,C/C(=N\NC(=O)c1ccc(O)cc1)c1cnccn1
6,2.1,C/C(=N\NC(=O)c1ccc([N+](=O)[O-])cc1)c1cnccn1
7,2.6,C/C(=N\NC(=O)c1cccs1)c1cnccn1 [METHYL PYRAZINYLKETONE THIOPHENECARBOXYL HYDRAZONE]
8,1.2,C/C(=N\NC(=O)c1ccncc1)c1cnccn1 [METHYL PYRAZINYLKETONE ISONICOTINOYL HYDRAZONE]
9,1.3,C/C(=N\NC(=O)c1ccc(N)cc1)c1cnccn1

# Test system: not listed separately
# Assay: Induction of intracellular iron mobilization in human […] cells relative to control
# Format: functional
# Design: concentration or dose not given beside the values
# Conditions: not given
# Summary of the method: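 SK-N-MC cells prelabeled with 59Fe-Tf (0.75 µM) for 3 h at 37 °C, washed four times with ice-cold PBS, then incubated with chelator (50 µM) for 3 h at 37 °C. Released 59Fe in medium and cell pellet counted by γ-scintillation. Mean ± SD, three experiments, triplicate determinations.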
row,Compound,Activity [%]
1,C/C(=N\NC(=O)c1cccc(Br)c1)c1cnccn1,31
2,O=C(N/N=C/c1c(O)ccc2ccccc12)c1ccncc1,44
3,C/C(=N\NC(=O)c1ccccc1)c1cnccn1 [METHYL PYRAZINYLKETONE BENZOYL HYDRAZONE],31
4,Cc1ncc(CO)c(/C=N/NC(=O)c2ccncc2)c1O [PYRIDOXAL ISONICOTINOYL HYDRAZONE],40
5,C/C(=N\NC(=O)c1ccc(C(F)(F)F)cc1)c1cnccn1,31
6,C/C(=N\NC(=O)c1ccc(Br)cc1)c1cnccn1,31
7,CC(=O)N(O)CCCCCNC(=O)CCC(=O)N(O)CCCCCNC(=O)CCC(=O)N(O)CCCCCN [DEFEROXAMINE],16
8,C/C(=N\NC(=O)c1ccc(O)cc1)c1cnccn1,39
9,C/C(=N\NC(=O)c1ccc([N+](=O)[O-])cc1)c1cnccn1,31
10,C/C(=N\NC(=O)c1cccs1)c1cnccn1 [METHYL PYRAZINYLKETONE THIOPHENECARBOXYL HYDRAZONE],31
11,C/C(=N\NC(=O)c1ccncc1)c1cnccn1 [METHYL PYRAZINYLKETONE ISONICOTINOYL HYDRAZONE],31
12,C/C(=N\NC(=O)c1ccc(N)cc1)c1cnccn1,34
